Experiments:
[1] = biological target: Metabotropic glutamate receptor 5 (Homo sapiens, UniProt P41594); assay: Positive allosteric modulation of human mGluR5 expressed in HEK293 cells assessed as Ca2+ influx by FLIPR assay; assay type: functional, cell-based
Outline: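 HEK293 cells stably expressing human mGluR5 d isoform, plated the day before at 25,000 cells/well in DMEM with 10% dialyzed FBS. Loaded 1 h at 37 °C with 4.3 uM Fluo-4 AM in HBSS/20 mM HEPES/1 mM probenecid, pH 7.4, then washed. Eleven-concentration series added, agonist read 1 min; after 15 min, EC20 L-glutamate (final 200-300 nM) added, Ca2+ read 1 min.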

[2] = Intrinsic clearance in human liver microsome assessed as per mg of protein; assay type: ADME; conditions: liver microsomes
[3] = Oral bioavailability in dog; assay type: ADME, organism-based, Canis lupus familiaris; conditions: in vivo
[4] = Clearance in rat plasma; assay type: ADME, organism-based
[5] = biological target: Metabotropic glutamate receptor 5 (Rattus norvegicus) (UniProt P31424); assay: Displacement of [3H]-MPEP from rat mGluR5
Sequence of Metabotropic glutamate receptor 5 (Rattus norvegicus) (P31424 whole entry, looked up): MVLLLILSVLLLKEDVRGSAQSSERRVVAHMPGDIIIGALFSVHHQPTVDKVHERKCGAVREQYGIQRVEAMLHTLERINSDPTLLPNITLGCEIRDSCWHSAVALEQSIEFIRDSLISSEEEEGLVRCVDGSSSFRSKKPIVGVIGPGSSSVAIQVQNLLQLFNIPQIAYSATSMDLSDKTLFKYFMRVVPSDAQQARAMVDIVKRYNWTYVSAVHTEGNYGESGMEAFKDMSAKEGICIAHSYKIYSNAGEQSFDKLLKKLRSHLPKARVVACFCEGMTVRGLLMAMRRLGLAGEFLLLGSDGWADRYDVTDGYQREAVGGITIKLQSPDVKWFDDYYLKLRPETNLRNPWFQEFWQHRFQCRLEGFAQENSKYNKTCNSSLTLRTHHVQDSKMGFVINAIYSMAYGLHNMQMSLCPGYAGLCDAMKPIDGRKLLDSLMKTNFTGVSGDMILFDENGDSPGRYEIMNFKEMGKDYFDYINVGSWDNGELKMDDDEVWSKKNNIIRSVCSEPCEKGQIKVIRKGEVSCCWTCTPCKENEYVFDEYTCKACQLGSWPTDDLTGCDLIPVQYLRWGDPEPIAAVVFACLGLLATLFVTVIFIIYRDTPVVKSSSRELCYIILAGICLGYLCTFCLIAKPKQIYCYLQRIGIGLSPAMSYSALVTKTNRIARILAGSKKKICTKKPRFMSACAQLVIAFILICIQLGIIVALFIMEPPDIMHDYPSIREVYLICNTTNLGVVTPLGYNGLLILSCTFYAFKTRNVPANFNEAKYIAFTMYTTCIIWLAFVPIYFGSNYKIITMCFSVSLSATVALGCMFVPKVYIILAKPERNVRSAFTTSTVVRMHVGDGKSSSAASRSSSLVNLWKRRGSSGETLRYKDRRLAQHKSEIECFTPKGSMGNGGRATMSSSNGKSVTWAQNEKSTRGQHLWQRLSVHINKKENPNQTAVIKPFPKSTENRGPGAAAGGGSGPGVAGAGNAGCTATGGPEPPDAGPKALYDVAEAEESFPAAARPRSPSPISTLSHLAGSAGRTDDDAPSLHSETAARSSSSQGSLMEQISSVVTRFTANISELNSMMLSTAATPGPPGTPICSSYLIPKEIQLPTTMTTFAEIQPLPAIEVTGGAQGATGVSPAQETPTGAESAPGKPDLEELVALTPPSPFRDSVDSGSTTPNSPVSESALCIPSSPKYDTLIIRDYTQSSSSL

[6] = Oral bioavailability in rat; assay type: ADME, organism-based; conditions: in vivo
[7] = Clearance in dog plasma; assay type: ADME, organism-based, Canis lupus familiaris
[8] = Half life in rat; assay type: ADME, organism-based; conditions: in vivo
[9] = Volume of distribution in rat; assay type: ADME, organism-based; conditions: in vivo
[10] = Ratio of drug level in brain to plasma in rat; assay type: ADME, organism-based; conditions: brain and plasma, read-out: BPR
[11] = Volume of distribution in dog; assay type: ADME, organism-based, Canis lupus familiaris; conditions: in vivo
[12] = Half life in dog; assay type: ADME, organism-based, Canis lupus familiaris; conditions: in vivo

Sequence of Metabotropic glutamate receptor 5 (P41594 whole entry, canonical isoform): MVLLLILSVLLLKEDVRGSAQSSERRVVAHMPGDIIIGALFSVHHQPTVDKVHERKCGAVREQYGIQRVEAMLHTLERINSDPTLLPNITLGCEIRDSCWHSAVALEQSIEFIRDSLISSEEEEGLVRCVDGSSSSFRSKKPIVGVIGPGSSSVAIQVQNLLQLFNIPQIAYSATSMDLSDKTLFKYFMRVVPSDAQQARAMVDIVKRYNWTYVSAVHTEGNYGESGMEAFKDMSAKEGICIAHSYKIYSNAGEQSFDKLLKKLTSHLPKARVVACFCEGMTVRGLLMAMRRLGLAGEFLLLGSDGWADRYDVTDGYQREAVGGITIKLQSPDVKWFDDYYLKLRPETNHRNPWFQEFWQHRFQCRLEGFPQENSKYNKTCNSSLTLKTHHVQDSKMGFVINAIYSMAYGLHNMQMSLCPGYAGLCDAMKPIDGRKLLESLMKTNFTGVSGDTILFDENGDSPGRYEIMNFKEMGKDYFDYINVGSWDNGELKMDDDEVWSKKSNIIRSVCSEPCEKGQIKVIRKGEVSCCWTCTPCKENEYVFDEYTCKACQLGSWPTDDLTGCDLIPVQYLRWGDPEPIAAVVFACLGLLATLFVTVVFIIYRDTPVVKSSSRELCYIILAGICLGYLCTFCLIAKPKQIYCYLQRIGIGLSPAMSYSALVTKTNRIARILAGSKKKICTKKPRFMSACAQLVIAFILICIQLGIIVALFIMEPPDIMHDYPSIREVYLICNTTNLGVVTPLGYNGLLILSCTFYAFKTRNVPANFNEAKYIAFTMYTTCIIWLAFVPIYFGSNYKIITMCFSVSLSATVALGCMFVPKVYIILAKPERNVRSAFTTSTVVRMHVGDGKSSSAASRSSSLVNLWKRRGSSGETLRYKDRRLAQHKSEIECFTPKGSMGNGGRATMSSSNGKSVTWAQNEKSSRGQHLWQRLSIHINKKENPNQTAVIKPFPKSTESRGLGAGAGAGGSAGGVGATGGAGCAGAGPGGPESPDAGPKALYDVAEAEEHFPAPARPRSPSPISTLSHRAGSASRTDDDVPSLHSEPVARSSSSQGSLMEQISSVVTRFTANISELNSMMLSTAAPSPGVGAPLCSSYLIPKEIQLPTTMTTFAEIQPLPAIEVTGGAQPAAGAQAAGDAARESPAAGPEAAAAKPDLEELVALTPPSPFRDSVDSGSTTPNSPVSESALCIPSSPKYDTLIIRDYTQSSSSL

EC50 [1] [µM]	microsomal CLint [2] [µL/min/mg]	SMILES	further results
0.55	29	O=C(COCc1ccncc1)N1CCN(c2ccc(F)cc2Cl)CC1	bioavailability [3]: 37%; clearance [4]: 55 mL/min/kg; Ki [5]: 2.37 µM; bioavailability [6]: 41%; clearance [7]: 38.5 mL/min/kg; half-life [8]: 7.3 h; Vd [9]: 4.8 L/kg; Kp [10]: 4.6; Vd [11]: 3.2 L/kg; half-life [12]: 2.9 h
0.6	38	O=C(COCc1ccncc1)N1CCN(c2ccc(Cl)cc2F)CC1	–
0.24	68	Cc1cc(Cl)ccc1N1CCN(C(=O)COCc2ccncc2)CC1	–
0.18	76	O=C(COCc1ccncc1)N1CCN(c2ccc(Cl)cc2Cl)CC1	–
5.3	–	O=C(CCCc1ccncc1)N1CCN(c2ccc(Cl)cc2Cl)CC1	–
8.5	–	O=C(CNCc1ccncc1)N1CCN(c2ccc(Cl)cc2Cl)CC1	–
> 25	–	CN(CC(=O)N1CCN(c2ccc(Cl)cc2Cl)CC1)Cc1ccncc1	–
7.1	–	O=C(CSCc1ccccc1)N1CCN(c2ccc(Cl)cc2Cl)CC1	–
> 25	–	O=C(CSc1ccccc1)N1CCN(c2ccc(Cl)cc2Cl)CC1	–
0.31	94	O=C(COCc1ccccn1)N1CCN(c2ccc(Cl)cc2Cl)CC1	–
1.09	210	O=C(COCc1cccnc1)N1CCN(c2ccc(Cl)cc2Cl)CC1	–
5.2	4	O=C(COCc1cnccn1)N1CCN(c2ccc(Cl)cc2Cl)CC1	–
2.8	17	O=C(COCc1ccncn1)N1CCN(c2ccc(Cl)cc2Cl)CC1	–
18	16	O=C(COCc1ncccn1)N1CCN(c2ccc(Cl)cc2Cl)CC1	–
0.31	360	O=C(COCc1cccs1)N1CCN(c2ccc(Cl)cc2Cl)CC1	–
1.4	450	O=C(COCc1ccccc1)N1CCN(c2ccc(Cl)cc2Cl)CC1	–

Continued, molecule first:

SMILES	EC50 [1] [µM]	microsomal CLint [2] [µL/min/mg]	further results
O=C(COCc1ccncc1)N1CCN(c2ccc(Cl)cc2)CC1	1.3	17	–
O=C(COCc1ccncc1)N1CCN(c2ccc(F)cc2F)CC1	4.6	22	–
O=C(COCc1ccncc1)N1CCN(c2cc(Cl)ccn2)CC1	4.2	4	–
O=C(COCc1ccncc1)N1CCC(c2ccc(Cl)cc2)CC1	0.68	41	–
O=C(COCc1ccncc1)N1CCC(c2ccc(F)cc2Cl)CC1	0.37	56	–
O=C(COCc1ccncc1)N1CCC(c2ccc(Cl)cc2Cl)CC1	0.39	96	–
O=C(COCc1ccncc1)N1CCC(F)(c2ccc(Cl)cc2)CC1	0.8	45	–
CC1(c2ccc(Cl)cc2)CCN(C(=O)COCc2ccncc2)CC1	2.1	–	–
O=C(COCc1ccncc1)N1CCC(F)(c2ccc(F)cc2Cl)CC1	6.6	–	–
Fc1ccc(C2CCN(C(=S)COCc3ccncc3)CC2)c(Cl)c1	> 10.6	–	–
Clc1ccc(N2CCN(CCOCc3ccccc3)CC2)c(Cl)c1	> 25	–	–
C[C@@H](OCc1ccncc1)C(=O)N1CCC(c2ccc(Cl)cc2F)CC1	> 25	–	–
O=C(COCc1cscn1)N1CCN(c2ccc(Cl)cc2Cl)CC1	0.29	62	–
O=C(COCc1cncs1)N1CCN(c2ccc(Cl)cc2Cl)CC1	1.28	73	–
O=C(COCc1ccccc1)N1CCN(c2ccccc2)CC1	7.1	–	–
O=C(COCc1nccs1)N1CCN(c2ccc(Cl)cc2Cl)CC1	> 10.3	80	–
N#Cc1ccc(COCC(=O)N2CCN(c3ccc(Cl)cc3Cl)CC2)s1	0.21	110	–
O=C(COCc1ccccc1)N1CCN(c2ccccc2Cl)CC1	1.1	540	–
O=C(COCc1ccccc1)N1CCN(c2cccc(Cl)c2)CC1	6.7	310	–
O=C(COCc1ccccc1)N1CCN(c2ccc(Cl)cc2)CC1	0.35	290	–
O=C(COCc1ccccc1)N1CCN(c2ccc(F)cc2)CC1	1.1	110	–
O=C(COCc1ccccc1)N1CCN(c2ccc(F)cc2F)CC1	0.3	580	–
O=C(COCc1ccccc1)N1CCN(c2ccc(F)cc2Cl)CC1	0.27	530	–
O=C(COCc1ccccc1)N1CCN(c2cc(Cl)ccn2)CC1	0.57	130	–
O=C(COCc1ccccc1)N1CCN(c2ccncc2)CC1	> 25	–	–

From ChEMBL document CHEMBL1287773, “4-aryl piperazine and piperidine amides as novel mGluR5 positive allosteric modulators” (Bioorg Med Chem Lett, 2010)
